The term AUC denotes the area under the concentration-time curve, a measure of exposure. Usually CL/F stands for clearance divided by bioavailability, as obtained after extravascular dosing. In general, Cmax refers to the maximum level reached in the sampled fluid or tissue. In general, AUC(0-t) refers to exposure summed from dosing to a finite time, without extrapolation to infinity. A lower AUC(0-t) goes with low exposure. In general, Tmax refers to the time at which the peak concentration occurs.

The source made the active and inactive calls. The rule behind the calls is not given here. Some results are limits rather than exact numbers.

Data set [1] concerns Mus musculus. Put plainly: Protection against Tsc1-GFAP knockout induced mortality in Balb/c mouse assessed as increase in survival rate administered orally twice a day measured post last dose. The class given is functional, organism-based. The procedure, abridged: (§1)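 Tsc1GFAPCKO mice (Tsc1 conditionally inactivated mainly in glia). Oral dosing from P21 at 10, 25, 50 mg/kg qd or 50 mg/kg bid, n = 7–10 per group. Controls were vehicle and a comparator at 10 mg/kg. Body weight tracked. Survival followed from P21 to death or censoring at P90, compared by log-rank test.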

Data set [2] is described as follows: Toxicity in Tsc1-GFAP knockout Balb/c mouse assessed as change in body weight at 50 to 100 mg/kg, po. To be noted: in vivo, dose 50-100 mg/kg. The class given is organism-based.
Data set [3] in a line: Toxicity in po dosed Balb/c nude mouse administered once daily for 14 days measured for 7 days starting from post last dose. The format is organism-based. To be noted: in vivo, time 21 day. The essentials: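 Nontumor-bearing female BALB/c nude mice dosed p.o. once daily for 14 days at 100, 150 or 200 mg/kg (n = 3 each), with vehicle of 20% Captisol in water (n = 1). Body weight change followed, with animals evaluated for 7 days after dosing to set the maximum tolerated dose.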

A short description of data set [4]: Toxicity in Tsc1-GFAP knockout Balb/c mouse assessed as survival rate administered orally once a day measured post last dose. To be noted: in vivo, po, dose 50-100 mg/kg. The procedure, abridged:
as §1

Data set [5] is described as follows: Metabolic stability in CD1 mouse hepatocytes assessed as parent compound remaining at 5 uM incubated for 3 hrs by LC-MS analysis. Particulars: read-out: Stabilty. The class given is ADME, cell-based, Hepatocyte. The essentials: (§2)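 Cryopreserved primary hepatocytes in suspension (CD-1 mouse, Sprague-Dawley rat, Beagle dog, human). Compound diluted from 10 mM DMSO stock to 5 μM final. Sampled at 0, 15, 60, 90 and 180 min, protein precipitated with ACN plus internal standard, supernatant analysed by LC−MS. Run in duplicate. 7-ethoxycoumarin as positive control. Hepatocyte-free medium incubations as negative control.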

Data set [6] concerns Mus musculus. The experiment in a line: Protection against Tsc1-GFAP knockout induced mortality in Balb/c mouse assessed as increase in survival rate at 100 mg/kg, po administered as single dose. The format is functional, organism-based.
Data set [7] can be described thus: Metabolic stability in human hepatocytes assessed as parent compound remaining at 5 uM incubated for 3 hrs by LC-MS analysis. The class given is ADME, cell-based, Hepatocyte. To be noted: read-out: Stabilty. The essentials: as §2
The nature of data set [8]: Metabolic stability in Sprague-Dawley rat hepatocytes assessed as parent compound remaining at 5 uM incubated for 3 hrs by LC-MS analysis. The format is ADME, cell-based, Hepatocyte. To be noted: read-out: Stabilty. The essentials:
as §2

Data set [9] can be described thus: Metabolic stability in Beagle dog hepatocytes assessed as parent compound remaining at 5 uM incubated for 3 hrs by LC-MS analysis. The format is ADME, cell-based, Canis lupus familiaris, Hepatocyte. Particulars: read-out: Stabilty. The procedure, abridged:
as §2

Data set [10] is described as follows: AUC (0 to 8 hrs) in C57BL/6J mouse plasma at 10 mg/kg, po administered once a day for 4 consecutive days by mass spectrometry based UHPLC analysis. Also on record: route oral, time 4 day, dose 10 mg/kg. The class given is ADME, organism-based. The procedure, abridged:
(§3)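 Female C57BL/6J mice given 10 mg/kg p.o. in 20% Captisol once daily for 4 consecutive days. Plasma and brain sampled after the final dose on day 4, n = 3 per time point.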

Data set [11] in a line: AUC (0 to 8 hrs) in C57BL/6J mouse brain at 10 mg/kg, po administered once a day for 4 consecutive days by mass spectrometry based UHPLC analysis. Also on record: route oral, time 4 day, dose 10 mg/kg. The format is ADME, organism-based. The essentials: as §3
Data set [12] concerns Mus musculus. Put plainly: Protection against Tsc1-GFAP knockout induced mortality in Balb/c mouse assessed as increase in survival rate at 10 mg/kg, po administered as single dose. The class given is functional, organism-based.
Data set [13] in a line: Clearance in C57BL/6J mouse plasma at 10 mg/kg, po administered as single dose by mass spectrometry based UHPLC analysis. The class given is ADME, organism-based. The essentials: (§4)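 Female C57BL/6J mice, one oral dose of 10 mg/kg in 20% Captisol; plasma and brain levels over time, n = 3 per time point (mean).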
Data set [14] is described as follows: Elimination half life in C57BL/6J mouse plasma at 10 mg/kg, po administered as single dose by mass spectrometry based UHPLC analysis. The class given is ADME, organism-based. To be noted: read-out: beta t1/2 (converted). The essentials:
as §4

Data set [15] in a line: Cmax in C57BL/6J mouse plasma at 10 mg/kg, po administered as single dose by mass spectrometry based UHPLC analysis. Also on record: route oral, dose 10 mg/kg. The class given is ADME, organism-based. The essentials: as §4
Data set [16] in a line: AUC (0 to 8 hrs) in C57BL/6J mouse plasma at 10 mg/kg, po administered as single dose by mass spectrometry based UHPLC analysis. The arrangement: time < 8 hr, route oral, dose 10 mg/kg. The class given is ADME, organism-based. The procedure, abridged: as §4
In data set [17] the test system is Mus musculus. Put plainly: In vivo inhibition of PI3Kalpha in C57BL/6J mouse assessed as increase in plasma glucose concentration at 10 mg/kg, po measured after 8 hrs by glucoseoxidase-peroxide coupled colorimetric assay. The format is functional, organism-based.
A short description of data set [18]: Cmax in C57BL/6J mouse brain at 10 mg/kg, po administered as single dose by mass spectrometry based UHPLC analysis. The arrangement: route oral, dose 10 mg/kg. The class given is ADME, organism-based. The procedure, abridged:
as §4

The nature of data set [19]: AUC (0 to 8 hrs) in C57BL/6J mouse brain at 10 mg/kg, po administered as single dose by mass spectrometry based UHPLC analysis. The format is ADME, organism-based. Also on record: time < 8 hr, route oral, dose 10 mg/kg. The procedure, abridged: as §4
Data set [20] is described as follows: Tmax in C57BL/6J mouse plasma at 10 mg/kg, po administered as single dose by mass spectrometry based UHPLC analysis. The class given is ADME, organism-based. The essentials: (§5)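 Female C57BL/6J mice dosed orally at 10 mg/kg in 20% Captisol, either once or once daily for 4 days with sampling after the last dose on day 4. Plasma and brain concentrations followed over time. Tmax taken from at least 3 time points.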

Data set [21] is described as follows: Tmax in C57BL/6J mouse brain at 10 mg/kg, po administered once a day for 4 consecutive days by mass spectrometry based UHPLC analysis. The class given is ADME, organism-based. To be noted: time 4 day. The essentials:
as §5

The test system of data set [22] is Mus musculus. Put plainly: In vivo inhibition of PI3Kalpha C57BL/6J mouse assessed as increase in plasma insulin concentration at 10 mg/kg, po measured after 8 hrs by ELISA. The class given is functional, organism-based. (In general: An ELISA detects its analyte on a solid surface through an enzyme-linked reagent.)
Data set [23] can be described thus: Toxicity in Tsc1-GFAP knockout Balb/c mouse assessed as change in body weight at 10 mg/kg, po. The class given is organism-based. To be noted: in vivo. The procedure, abridged: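 Tsc1GFAPCKO mice dosed orally from P21 at 10, 25, 50 mg/kg or 50 mg/kg bid. Body weight tracked during the survival study; mean ± SEM.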
Data set [24] is described as follows: Tmax in C57BL/6J mouse brain at 10 mg/kg, po administered as single dose by mass spectrometry based UHPLC analysis. The class given is ADME, organism-based. The essentials:
as §5

The nature of data set [25]: Tmax in C57BL/6J mouse plasma at 10 mg/kg, po administered once a day for 4 consecutive days by mass spectrometry based UHPLC analysis. The format is ADME, organism-based. Particulars: time 4 day. The essentials:
as §5

A short description of data set [26]: Elimination half life in C57BL/6J mouse plasma at 10 mg/kg, po administered once a day for 4 consecutive days by mass spectrometry based UHPLC analysis. The class given is ADME, organism-based. To be noted: time 4 day, read-out: beta t1/2 (converted). The procedure, abridged: as §3
Data set [27] is described as follows: Cmax in C57BL/6J mouse brain at 10 mg/kg, po administered once a day for 4 consecutive days by mass spectrometry based UHPLC analysis. The format is ADME, organism-based. The arrangement: route oral, dose 10 mg/kg, time 4 day. The procedure, abridged:
as §3

Data set [28] in a line: Elimination half life in C57BL/6J mouse brain at 10 mg/kg, po administered once a day for 4 consecutive days by mass spectrometry based UHPLC analysis. The format is ADME, organism-based. Particulars: time 4 day, read-out: beta t1/2 (converted). The essentials: as §3
Data set [29] can be described thus: Clearance in C57BL/6J mouse plasma at 10 mg/kg, po administered once a day for 4 consecutive days by mass spectrometry based UHPLC analysis. The format is ADME, organism-based. Particulars: time 4 day. The essentials: as §3
Data set [30] is described as follows: Cmax in C57BL/6J mouse plasma at 10 mg/kg, po administered once a day for 4 consecutive days by mass spectrometry based UHPLC analysis. The class given is ADME, organism-based. The arrangement: route oral, dose 10 mg/kg, time 4 day. The procedure, abridged:
as §3

Data set [31] has as its system Mus musculus. Put plainly: In vivo inhibition of mTORC1 signalling in C57BL/6J mouse assessed as reduction in RPS6 phosphorylation at S235/236 residue in cortex at 10 mg/kg, po incubated for 30 mins by Western blot analysis. The class given is functional, organism-based. On the technique in general: In western blotting, separated proteins are transferred to a membrane and probed.

Take `Nc1cc(C(F)F)c(-c2nc(N3C4CCC3COC4)nc(N3C4CCC3COC4)n2)cn1`: the values for the Activity entry in data set [1], in data set [2] and in data set [4] were “Dose-dependent effect”, “Non-Toxic” and “Dose-dependent effect”, respectively. Besides, the MTD at 504 h in [3] was 150 mg/kg. The remaining at 3 h, 5 µM in data set [5] is above 59.9%; in [7], 27.8%; in [8], above 59.9%; in data set [9], above 59.9%. Moreover, the result in data set [6] was Active.
Take `CO[C@H]1C[C@@H]2CC[C@@H](C)[C@@](O)(O2)C(=O)C(=O)N2CCCC[C@H]2C(=O)O[C@H]([C@H](C)C[C@@H]2CC[C@@H](OCCO)[C@H](OC)C2)CC(=O)[C@H](C)/C=C(\C)[C@@H](O)[C@@H](OC)C(=O)[C@H](C)C[C@H](C)/C=C/C=C/C=C/1C` [EVEROLIMUS]: the exposure (AUC) at 96 h amounted to 42300 ng·h/mL in data set [10] and 640 ng·h/mL in data set [11]. The outcome in [12] was Active. The CL/F was 4.6 mL/min/kg in data set [13] and 3.75 mL/min/kg in data set [29]. Besides, the half-life in data set [14] was 6.5 h; in data set [26] it was 5.7 h; in data set [28], 15.8 h. Further, the highest concentration (Cmax) in data set [15] came to 3460 ng/mL; in data set [18], 57 ng/mL; in data set [27] it was 43 ng/mL; in [30] it was 3940 ng/mL. Moreover, the AUC(0-t) at 8 h in data set [16] worked out at 33600 ng·h/mL; in data set [19] it was 804 ng·h/mL. Moreover, the inhibition entry in [17], in [22] and in [31] was “inactive” throughout. Further, the Tmax in data set [20] was found to be 0.5 h; in [21] it was 4 h; in [24], 24 h; in [25], 2 h. Moreover, the Activity entry in data set [23] is given as “Non-Toxic”.

Source of the values: ChEMBL document CHEMBL4715860 (J Med Chem, 2020).
